Measured values as given in ChEMBL document CHEMBL5321283, “Structure-Activity Relationships of the Antimicrobial Peptide Natural Product Apidaecin” (J Med Chem, 2023).
≈ marks a conversion by molar mass, not a printed value. Calls of active or inactive are those of the source. No cut-off for these calls is given here. Where a SMILES comes first, the peptide text is derived from it. [ ]: non-standard residue; d: D form. The star is where a group is joined. Orn(α-tetramethylguanidino) = CN(C)C(=N[C@@H](CCCN)C(=O)*)N(C)C; Phe(4-F) = N[C@@H](Cc1ccc(F)cc1)C(=O)O; Arg(Me) = CNC(=N)NCCC[C@H](N)C(=O)O; Hyp = O=C(O)[C@@H]1C[C@@H](O)CN1; NMeL = CN[C@@H](CC(C)C)C(=O)O

Tests used:
[1] = test system: Escherichia coli; experiment: Antibacterial activity against Escherichia coli BL21 assessed as bacterial growth inhibition by broth microdilution assay; type: functional
[2] = Stability in human plasma assessed as parent compound remaining measured after 2 hrs; type: ADME, cell-free; conditions: read-out: Stability
[3] = test system: Escherichia coli; experiment: Potency index, ratio of Api-137 MIC to test compound MIC for antibacterial activity against Escherichia coli BL21 assessed as bacterial growth inhibition by broth microdilution assay; type: functional
[4] = test system: Escherichia coli; experiment: Antibacterial activity against Escherichia coli BL21 harboring RF2 (Q280L) mutant assessed as bacterial growth inhibition by broth microdilution assay; type: functional
[5] = test system: Escherichia coli; experiment: Antibacterial activity against Escherichia coli BL21 harboring sbmA mutant assessed as bacterial growth inhibition by broth microdilution assay; type: functional
[6] = test system: Escherichia coli; experiment: Antibacterial activity against Escherichia coli BL21 harboring RF2 (R262C) mutant assessed as bacterial growth inhibition by broth microdilution assay; type: functional
[7] = test system: Escherichia coli; experiment: Induction of stop-codon readthrough in Escherichia coli BL21 carrying pRXG (UGA) reporter incubated for 18 hrs by imaging analysis; type: functional
Procedure, shortened: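 Lawn spread on M9 agar with 0.2 mM IPTG and kanamycin, then dried. 2 μL drops of 0.2 mM peptide applied; 1 μL chloramphenicol (1 mg/mL) as negative control. ~18 h, 37 °C; RFP (Cy3) and GFP (Cy2) imaged.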

SMILES	MIC [1] [µM]	remaining at 2 h [2] [%]	Ratio [3]	MIC [4] [µM]	MIC [5] [µM]	MIC [6] [µM]	Activity [7]
CC[C@H](C)[C@H](NC(=O)[C@H](Cc1ccc(O)cc1)NC(=O)[C@@H](NC(=O)[C@@H]1CCCN1C(=O)[C@H](CCCNC(=N)N)NC(=O)[C@H](CC(N)=O)NC(=O)[C@H](CC(N)=O)NC(=O)[C@H](CCCN)N=C(N(C)C)N(C)C)C(C)C)C(=O)N1CCC[C@H]1C(=O)N[C@@H](CCCNC(=N)N)C(=O)N1CCC[C@H]1C(=O)N[C@@H](CCCNC(=N)N)C(=O)N1CCC[C@H]1C(=O)N1CCC[C@H]1C(=O)N[C@@H](Cc1c[nH]cn1)C(=O)N1CCC[C@H]1C(=O)N[C@@H](CCCNC(=N)N)C(=O)N[C@@H](CC(C)C)C(=O)O ({Orn(α-tetramethylguanidino)}-NNRPVYIPRPRPPHPRL-OH)	0.16 (≈ 0.367 µg/mL)	~80	1	> 25	> 25	> 25	
CC[C@H](C)[C@H](NC(=O)[C@H](Cc1ccc(O)cc1)NC(=O)[C@@H](NC(=O)[C@@H]1CCCN1C(=O)[C@H](CCCNC(=N)N)NC(=O)[C@H](CC(N)=O)NC(=O)[C@H](CC(N)=O)NC(=O)[C@H](CCCN)N=C(N(C)C)N(C)C)C(C)C)C(=O)N1CCC[C@H]1C(=O)N[C@@H](CCCNC(=N)N)C(=O)N1CCC[C@H]1C(=O)N[C@@H](CCCNC(=N)N)C(=O)N1CCC[C@H]1C(=O)N1CCC[C@H]1C(=O)N[C@@H](Cc1c[nH]cn1)C(=O)N1CCC[C@H]1C(=O)N[C@@H](CCCNC(=N)NC)C(=O)N[C@@H](CC(C)C)C(=O)O ({Orn(α-tetramethylguanidino)}-NNRPVYIPRPRPPHP[Arg(Me)]L-OH)	0.3 (≈ 0.692 µg/mL)		1	25 (≈ 57.6 µg/mL)	> 25	> 25	Active
CC[C@H](C)[C@H](NC(=O)[C@H](Cc1ccc(F)cc1)NC(=O)[C@@H](NC(=O)[C@@H]1C[C@@H](O)CN1C(=O)[C@H](CCCNC(=N)N)NC(=O)[C@H](CC(N)=O)NC(=O)[C@H](CC(N)=O)NC(=O)[C@H](CCCN)N=C(N(C)C)N(C)C)C(C)C)C(=O)N1CCC[C@H]1C(=O)N[C@@H](CCCNC(=N)N)C(=O)N1CCC[C@H]1C(=O)N[C@@H](CCCNC(=N)N)C(=O)N1CCC[C@H]1C(=O)N1CCC[C@H]1C(=O)N[C@@H](Cc1c[nH]cn1)C(=O)N1CCC[C@H]1C(=O)N[C@@H](CCCNC(=N)NC)C(=O)N(C)[C@@H](CC(C)C)C(=O)O ({Orn(α-tetramethylguanidino)}-NNR[Hyp]V[Phe(4-F)]IPRPRPPHP[Arg(Me)][NMeL]-OH)		~80			> 25	6.2 (≈ 14.5 µg/mL)	Active
